Compound activity from PubChem BioAssay.
S1P3 antagonist – S1P3 (human) receptor antagonism; Q99500; CHO S1P3 NFAT-BLA reporter, FRET fluorescence, antagonist mode; inhibition, % at 4.98 µM; 170,000 tested, 0.27% active;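 active means inhibition above the plate cutoff, the mean inhibition of test wells on that plate plus 3 SD, cut at about 28% in these data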;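 further: cells challenged with S1P at its EC80 of 0.8 µM; blue over green emission ratio from cleaved BLA substrate after 4 h stimulation; 0% = S1P-stimulated wells and 100% = unstimulated DMSO-only wells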
S1P4 antagonist – antagonists of human S1P4 receptor; O95977; S1P4-expressing cells, antagonist mode, reporter read-out; inhibition, % at 4.98 µM; 220,000 tested, 0.26% active; in the data active means inhibition above about 29%;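 further: 0% = wells stimulated with agonist and 100% = vehicle wells without agonist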
S1P4 ag – human S1P4 receptor agonism. 220,000 tested, 0.35% active. AID 1509. activation, % at 4.98 µM. S1P4-expressing cell line, agonist reporter assay; in the data active means activation above about 11%;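 further: 0% = DMSO vehicle and 100% = reference agonist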
L major viab – inhibitors of Leishmania major promastigote growth. 200,000 tested, 9% active. Leishmania major promastigotes, resazurin fluorescence viability. inhibition, % at 10 µM. AID 1063; in the data active means inhibition above about 50%;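 further: promastigotes grown with compound for 44 hours at 28 °C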
MDM2 E3 inh – Mdm2 E3 ligase (human) inhibition; cell-based MDM2 ubiquitination luciferase reporter, 2 h; 0 = plate control, 100 = twice control, blank-subtracted; signal enhancement, % at 5 µM; 210,000 tested, 0.11% active; AID 1230;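 active means signal enhancement of 30% or more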;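 further: luminescence tracks abundance of the self-degrading MDM2-luciferase fusion protein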
Target sequence (Q00987 whole entry, looked up, the tested form may be a part): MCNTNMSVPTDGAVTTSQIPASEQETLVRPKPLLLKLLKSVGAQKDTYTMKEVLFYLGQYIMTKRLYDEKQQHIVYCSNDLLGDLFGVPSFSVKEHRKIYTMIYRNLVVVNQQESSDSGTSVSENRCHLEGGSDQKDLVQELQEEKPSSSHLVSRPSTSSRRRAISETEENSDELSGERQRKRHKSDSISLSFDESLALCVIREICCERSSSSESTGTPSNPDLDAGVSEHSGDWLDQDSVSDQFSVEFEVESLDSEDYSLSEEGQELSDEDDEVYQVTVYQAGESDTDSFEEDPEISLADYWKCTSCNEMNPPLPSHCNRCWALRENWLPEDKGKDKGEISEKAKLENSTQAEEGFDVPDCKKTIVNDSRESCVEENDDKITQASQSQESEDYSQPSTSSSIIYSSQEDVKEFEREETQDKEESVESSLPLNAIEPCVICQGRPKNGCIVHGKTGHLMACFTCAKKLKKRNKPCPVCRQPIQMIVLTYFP
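Timing – 2 h compound exposure at 37 °C · Assay system – mammalian cells stably expressing self-ubiquitinating, self-degrading MDM2 E3–luciferase fusion · Amount – 2000 cells seeded into each well · Measure – % luminescence enhancement versus blank-corrected plate control mean · Measured by – SteadyLite luminescence, 15 min reagent step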
Numbers without * were called inactive; . = no result shown. Many of the other results were omitted from the sample, so hits are more common in it than they were.

SMILES | S1P3 antagonist | S1P4 antagonist | S1P4 ag | L major viab | MDM2 E3 inh
CCOC(=O)N1CCC(N2CCCC(C(=O)c3cccc(OC)c3)C2)CC1 (stereo unspecified) | -1 | -9 | 2 | . | -56
Cc1cccc(Nc2c([N+](=O)[O-])cc(C(=O)N3CC(=O)Nc4ccccc43)cc2[N+](=O)[O-])c1 | -6 | 4 | -1 | 82* | -7
CC1CC(C)CN(c2cc3c(cc2[N+](=O)[O-])C(=O)N(c2ccccc2)C3=O)C1 (stereo unspecified) | 6 | -18 | 2 | 85* | 6
Cc1cccc(-n2cc(C(=O)O)c(=O)cc2C)c1 | 5 | -3 | 1 | 21 | 9
CCCNC(=O)NC(=O)COC(=O)c1ccc(S(=O)(=O)N(C)c2ccccc2OC)cc1 | 6 | 10 | -1 | 73* | 4
O=C(Nc1ccc(O)cc1)c1cccc(Oc2ccc([N+](=O)[O-])cc2)c1 | 2 | 10 | -1 | 13 | 1
COc1ccc2cc(-c3[nH]ncc3CN3CCCN(c4ccccc4)CC3)ccc2c1 | -6 | -1 | 0 | 28 | -8
CCOc1cc(NC(=S)Nc2cccc(OC)c2)c(OCC)cc1NC(=O)c1ccc(C)cc1 | . | -2 | 4 | -3 | -3
COC(=O)c1ccc(N2C(=O)c3cc(N4CCOCC4)c([N+](=O)[O-])cc3C2=O)cc1 | -6 | -4 | 0 | -4 | -1
COc1ccccc1C(=O)NC(=S)NNC(=O)c1sc2ccccc2c1Cl | -12 | 0 | 0 | 90* | -5
O=C(/C=C/c1ccc(F)cc1)NNC(=O)CCN1CCN(Cc2ccccc2)CC1 | -6 | -27 | 2 | 54* | -10
N#C/C(=C\c1c(N2CCCCC2)nc2ccccn2c1=O)C(=O)NC1CCS(=O)(=O)C1 (stereo unspecified) | -3 | -24 | 4 | 56* | 1
Cc1ncoc1C(=O)N1CCc2c([nH]c3ccccc23)C1c1ccccc1F (stereo unspecified) | 12 | -24 | 1 | 3 | -7
CCS(=O)CC(=O)Nc1c(-c2ccccc2)oc2ccccc2c1=O (stereo unspecified) | 11 | 1 | 0 | . | 4
CC1=CC(C)(C)N2C(=O)C3(SCC(=O)N3c3ccc(F)cc3)c3cc(C)cc1c32 (stereo unspecified) | . | -7 | 2 | 92* | -13
CC1CN(C2CCN(C(=O)c3cccc(Cl)c3)CC2)CC(C)O1 (stereo unspecified) | . | -16 | 1 | 91* | 0
CSCCC(NS(=O)(=O)c1ccc2ccccc2c1)C(=O)OCC(=O)c1ccc(C(C)C)cc1 (stereo unspecified) | 4 | -13 | 0 | 87* | -13
CCOc1ccc(NC(=O)CSc2nnc(CCNC(=O)c3ccc(OC)cc3)n2C)cc1 | . | -26 | 0 | -3 | -17
COc1cccc(OCC(O)CN(CCO)Cc2ccccc2)c1 (stereo unspecified) | -26 | -22 | -1 | 25 | -11
CCn1cc(C2=NOC(C(=O)Nc3ccc4c(c3)OCO4)C2)c(C)n1 (stereo unspecified) | 11 | -28 | 6 | 57* | 4
Cc1ccc(Nc2nc(N)c([N+](=O)[O-])c(N3CCOCC3)n2)cc1 | -9 | -18 | 0 | -1 | -9
Cc1cc(C)cc(NC(=O)C(Sc2ncnc3ccccc23)c2ccccc2)c1 (stereo unspecified) | 0 | 7 | -1 | 57* | 3
Cc1c(C(=O)N2CCc3ccccc32)oc2ccccc12 | -2 | -12 | 2 | 81* | -17
NNC(=O)C12CC3CC(C1)CC(n1ncnn1)(C3)C2 | 5 | -3 | 0 | -6 | 3
NCCCCCc1nnc(SCC(N)=O)o1 | 0 | -8 | -1 | -3 | -15
SMILES | S1P3 antagonist | S1P4 antagonist | S1P4 ag | L major viab | MDM2 E3 inh
O=C1OCC2OC(O)C(O)C(O)C2OC(=O)c2cc(O)c(O)c(O)c2-c2c(O)c(O)c3oc(=O)c4c(c(O)c(O)c5oc(=O)c2c3c54)-c2c1cc(O)c(O)c2O (stereo unspecified) | . | . | . | . | 3
COc1ccc(Nc2ccnc(Nc3ccc(OC)cc3)n2)cc1 | 3 | 0 | 1 | 100* | -8
Cc1ccc(-c2cc(C(F)(F)F)c(C#N)c(=O)[nH]2)cc1 | -12 | -1 | -1 | -8 | 2
Cc1ccc(NC(=O)C(C)N=C2NS(=O)(=O)c3ccccc32)cc1F (stereo unspecified) | 0 | -9 | 2 | . | .
Cc1ccc(S(=O)(=O)N(C)c2cc(S(=O)(=O)N3CCC(C)CC3)c(C)cc2C)cc1 | . | 5 | 3 | 77* | -9
COc1cc(NC(=O)C2=C(N3CCOCC3)/C(=C\c3ccc(N(C)C)cc3)CCC2)cc(OC)c1OC | -3 | 10 | 8 | 98* | 5
CCOC(=O)c1c(N)n(C2CC(C)(C)NC(C)(C)C2)c2nc3ccccc3nc12 | . | -18 | 0 | 83* | -13
O=c1[nH]c(Cc2ccccn2)nc2scc(-c3ccccc3Cl)c12 | -8 | 4 | 0 | 9 | -18
